Data published in ChEMBL document CHEMBL1128543, “Computer-aided design and synthesis of 5-substituted tryptamines and their pharmacology at the 5-HT1D receptor: discovery of compounds with potential anti-migraine properties” (J Med Chem, 1995).

Experiments:
Details in all cases: Oryctolagus cuniculus
[1] = target: 5-hydroxytryptamine receptor 1D (Homo sapiens) (UniProt P28221); test: The compound was tested for intrinsic activity against 5-HT1D receptor
Procedure, shortened: (§1)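 Rabbit saphenous vein rings (male New Zealand White; 4–5 mm) mounted on tungsten wires in Krebs–Henseleit buffer, pH 7.4, 37 °C, gassed with 95% O2/5% CO2, at 2 g passive force. Pretreated for 30 min with pargyline (500 μM) and phenoxybenzamine (0.3 μM), then washed. Cumulative 5-HT curve, then after 60 min a test agonist curve. Potency is p[A50]; α is test maximum/5-HT maximum; n ≥ 3.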

[2] = target: 5-hydroxytryptamine receptor 1D (Homo sapiens) (UniProt P28221); test: The compound was tested for binding affinity against 5-HT1D receptor; procedure, shortened: as §1
[3] = target: 5-hydroxytryptamine receptor 2A (Homo sapiens) (UniProt P28223)
Chain of 5-hydroxytryptamine receptor 2A (Homo sapiens) (P28223 whole entry): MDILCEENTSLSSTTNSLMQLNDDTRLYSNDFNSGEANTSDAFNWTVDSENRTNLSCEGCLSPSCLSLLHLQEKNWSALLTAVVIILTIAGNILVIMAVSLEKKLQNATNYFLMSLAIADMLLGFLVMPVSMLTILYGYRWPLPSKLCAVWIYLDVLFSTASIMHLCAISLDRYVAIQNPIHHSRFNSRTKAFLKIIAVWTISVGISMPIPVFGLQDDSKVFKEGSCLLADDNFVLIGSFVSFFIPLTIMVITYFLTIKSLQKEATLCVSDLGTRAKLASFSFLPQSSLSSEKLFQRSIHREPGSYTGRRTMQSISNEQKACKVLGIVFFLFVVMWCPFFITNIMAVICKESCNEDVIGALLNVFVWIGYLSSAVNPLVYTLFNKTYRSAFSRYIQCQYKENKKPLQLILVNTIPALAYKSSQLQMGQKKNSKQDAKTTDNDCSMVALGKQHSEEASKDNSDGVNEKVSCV

Chain of 5-hydroxytryptamine receptor 1D (Homo sapiens) (P28221 whole entry): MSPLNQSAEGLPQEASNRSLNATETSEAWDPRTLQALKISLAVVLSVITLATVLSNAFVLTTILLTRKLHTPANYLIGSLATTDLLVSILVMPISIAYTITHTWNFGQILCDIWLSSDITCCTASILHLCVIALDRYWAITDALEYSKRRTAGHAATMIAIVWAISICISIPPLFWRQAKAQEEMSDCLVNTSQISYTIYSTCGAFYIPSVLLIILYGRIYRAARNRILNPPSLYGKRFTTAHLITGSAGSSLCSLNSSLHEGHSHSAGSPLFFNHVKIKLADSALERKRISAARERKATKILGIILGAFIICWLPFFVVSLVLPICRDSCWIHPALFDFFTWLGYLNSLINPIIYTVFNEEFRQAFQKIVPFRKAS

| SMILES | Intrinsic activity [1] | p[A50] [2] | p[A50] [3] |
| --- | --- | --- | --- |
| NCCc1c[nH]c2ccc(CC3NC(=O)N(Cc4ccc(-c5ccccc5)cc4)C3=O)cc12 (stereo not drawn) | 0.6 | 6.7 |  |
| CN(C)CCc1c[nH]c2ccc(CCC3NC(=O)N(Cc4ccccc4)C3=O)cc12 (stereo not drawn) | 0.2 | 6.3 | 5.9 |
| NCCc1c[nH]c2ccccc12 | 0.86 | 6.9 | 6.1 |
| CNCCc1c[nH]c2ccc(CCN3C(=O)CNC3=O)cc12 | 0.7 | 6.7 | < 4.5 |
| NCCc1c[nH]c2ccc(CC3NC(=O)N(Cc4ccccc4)C3=O)cc12 (stereo not drawn) | 0.72 | 6.1 | 4 |
| Cn1c(Cc2ccc3[nH]cc(CCN)c3c2)cn(Cc2ccccc2)c1=O | 0.95 | 7.1 | 6.3 |
| NCCc1c[nH]c2ccc(CC3NC(=O)N(Cc4ccc(C(=O)Nc5ccccc5)cc4)C3=O)cc12 (stereo not drawn) | 0.7 | 5.9 | 4.5 |
| O=C1CC2(CCCC2)CC(=O)N1CCCCN1CCN(c2ncccn2)CC1 |  | 4.5 |  |
| CN1C(=O)N(Cc2ccccc2)CC1Cc1ccc2[nH]cc(CCN)c2c1 (stereo not drawn) |  | 7.5 | 5 |
| CN(C)CCc1c[nH]c2ccc(CCN3C(=O)NC(Cc4ccc([N+](=O)[O-])cc4)C3=O)cc12 (stereo not drawn) | 0.6 | 6.8 | < 4.5 |
| NCCc1c[nH]c2ccc(CC3NC(=O)N(Cc4cccc(Oc5ccccc5)c4)C3=O)cc12 (stereo not drawn) | 0.79 | 7.4 | 4.7 |
| NCCc1c[nH]c2ccc(CC3NC(=O)N(Cc4cccc(C(=O)Nc5ccccc5)c4)C3=O)cc12 (stereo not drawn) | 0.53 | 6.6 | 3.9 |
| CN(C)CCc1c[nH]c2ccc(CC3NC(=O)N(Cc4ccc(Oc5ccccc5)cc4)C3=O)cc12 (stereo not drawn) | 0.79 | 7.4 | 4.7 |
| O=C1CC2(CCCC2)CS(=O)(=O)N1CCCCN1CCN(c2ncccn2)CC1 |  | 4.9 | 5.1 |
| NCCc1c[nH]c2ccc(C(N)=O)cc12 | 0.84 | 8.1 | 5.9 |
| NCCc1c[nH]c2ccc(CCC3NC(=O)N(Cc4ccccc4)C3=O)cc12 (stereo not drawn) | 0.9 | 6.7 | < 4.5 |
| CN(C)CCc1c[nH]c2ccc(CCN3C(=O)N[C@@H](Cc4ccc(NS(C)(=O)=O)cc4)C3=O)cc12 | 0.6 | 7.4 | < 4.5 |
| O=C(CCCN1CCC2(CC1)C(=O)NCN2c1ccccc1)c1ccc(F)cc1 |  | 5.8 | 9.7 |
| CN1C(=O)NC(Cc2ccc3[nH]cc(CCN)c3c2)C1=O (stereo not drawn) |  | 4.8 | 4 |
| NCCc1c[nH]c2ccc(CC3NC(=O)N(CCc4ccccc4)C3=O)cc12 (stereo not drawn) | 0.67 | 6.7 | 4.5 |
| C[C@@H](CO)NC(=O)[C@@H]1C=C2c3cccc4[nH]cc(c34)C[C@H]2N(C)C1 | 0.9 | 9 |  |
| COC(=O)c1ccc(CC2NC(=O)N(CCc3ccc4[nH]cc(CCN)c4c3)C2=O)cc1 (stereo not drawn) | 0.7 | 7.3 | < 4.5 |
| CN(C)CCc1c[nH]c2ccc(CC3NC(=O)N(CCc4ccccc4)C3=O)cc12 (stereo not drawn) | 0.39 | 6 |  |
| CN(C)CCc1c[nH]c2ccc(CC3NC(=O)N(Cc4ccccc4)C3=O)cc12 (stereo not drawn) |  | 5.6 | < 4.5 |

| SMILES | Intrinsic activity [1] | p[A50] [2] | p[A50] [3] |
| --- | --- | --- | --- |
| CNS(=O)(=O)Cc1ccc2[nH]cc(CCN(C)C)c2c1 | 0.83 | 6.6 |  |
| CN(C)CCc1c[nH]c2ccc(CCN3C(=O)CNC3=O)cc12 | 0.5 | 6.1 | < 4.5 |
| CC(=O)Nc1cccc(CC2NC(=O)N(CCc3ccc4[nH]cc(CCN)c4c3)C2=O)c1 (stereo not drawn) | 0.7 | 7 | < 4.5 |
| CN(C)CCc1c[nH]c2ccc(C[C@H]3CNC(=O)N3C)cc12 | 1 | 7 | < 4.5 |
| CNCCc1c[nH]c2ccc(CCN3C(=O)NC(Cc4cccc(NC(C)=O)c4)C3=O)cc12 (stereo not drawn) | 0.6 | 6.9 | < 4.5 |
| CN(C)CCc1c[nH]c2ccc(O)cc12 | 0.92 | 7.3 | 6.8 |
| O=C1NCN(c2ccccc2)C12CCN(CC1COc3ccccc3O1)CC2 (stereo not drawn) |  | 5.1 | 6.2 |
| CS(=O)(=O)Nc1cccc(CC2NC(=O)N(CCc3ccc4[nH]cc(CCN)c4c3)C2=O)c1 (stereo not drawn) | 0.8 | 7.2 | < 4.5 |
| COc1ccc2[nH]cc(C3=CCNCC3)c2c1 | 0.89 | 7.1 |  |
| CS(=O)(=O)Nc1ccc(CC2NC(=O)N(CCc3ccc4[nH]cc(CCN)c4c3)C2=O)cc1 (stereo not drawn) | 0.8 | 7.4 | 5.2 |
| CC(=O)Nc1ccc(CN2C(=O)NC(Cc3ccc4[nH]cc(CCN)c4c3)C2=O)cc1 (stereo not drawn) | 0.81 | 5.8 |  |
| CN(C)CCc1c[nH]c2ccc(CCN3C(=O)NC(Cc4ccc(NS(C)(=O)=O)cc4)C3=O)cc12 (stereo not drawn) | 0.6 | 7.4 | < 4.5 |
| NCCc1c[nH]c2ccc(CC3NC(=O)N(Cc4cccc(NC(=O)c5ccccc5)c4)C3=O)cc12 (stereo not drawn) | 0.85 | 7.3 | 4.6 |
| CCCNC(=O)c1cccc(CN2C(=O)NC(Cc3ccc4[nH]cc(CCN)c4c3)C2=O)c1 (stereo not drawn) | 0.99 | 6.8 | 4.5 |
| O=C(c1ccc(F)cc1)C1CCN(CCn2c(=O)[nH]c3ccccc3c2=O)CC1 |  | 6 | 9.1 |
| CN1C(=O)NC[C@@H]1Cc1ccc2[nH]cc(CCN)c2c1 | 0.88 | 6.9 | 5 |
| CN1C(=O)N(Cc2ccccc2)C(=O)C1Cc1ccc2[nH]cc(CCN)c2c1 (stereo not drawn) | 1 | 6 | < 4.5 |
| CNC(=O)c1cccc(CN2C(=O)NC(Cc3ccc4[nH]cc(CCN)c4c3)C2=O)c1 (stereo not drawn) | 0.71 | 5.8 | 4.3 |
| CC(=O)Nc1cccc(CC2NC(=O)N(CCc3ccc4[nH]cc(CCN(C)C)c4c3)C2=O)c1 (stereo not drawn) | 0.6 | 7.2 | < 4.5 |
| CN(C)CCc1c[nH]c2ccc(CC3NC(=O)N(Cc4cccc(NC(=O)c5ccccc5)c4)C3=O)cc12 (stereo not drawn) | 0.55 | 6.3 | 5 |
| CS(=O)(=O)Nc1ccc(C[C@H]2NC(=O)N(CCc3ccc4[nH]cc(CCN)c4c3)C2=O)cc1 | 0.7 | 7.1 | 5.3 |
| NCCc1c[nH]c2ccc(CC3NC(=O)N(CCCc4ccccc4)C3=O)cc12 (stereo not drawn) | 0.93 | 6.6 | < 4.5 |
| Cc1ccc2[nH]cc(CCN)c2c1 | 1 | 6.1 | 6.2 |
| CCC(CO)NC(=O)[C@H]1C=C2c3cccc4c3c(cn4C)CC2N(C)C1 (stereo partly drawn) | 0.64 | 6.7 |  |
